# Results reported in ChEMBL document CHEMBL1123293, “Potent vasopressin antagonists lacking the proline residue at position 7” (J Med Chem, 1986).
# Assays:
# [1] = system: Rattus norvegicus; experiment: Dose required to decrease urine osmolality in rats from the hydropenic levels (~1500 mOsm/kg of H20) 300 mOsm/kg H20; format: functional
# Procedure, shortened: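 Male rats were deprived of food and water overnight to give a stable hydropenic state (urine osmolality ~1500 mOsm/kg H₂O). Rats were kept in metabolism cages, four per cage, and given vehicle or one of four doses. Urine volume and osmolality were measured. ED (µg/kg) to lower Uosm to 300 mOsm/kg H₂O was averaged from one to three dose-response curves per peptide.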
# [2] = target: Vasopressin V2 receptor (Sus scrofa) (UniProt P32307); experiment: Affinity for vasopressin V2-receptor of porcine renal medullary membrane; format: tissue-based; settings: Renal medulla
# Procedure, shortened: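 Porcine renal medullary membrane preparation; displacement of [³H]LVP binding. K_bind calculated from the IC50 by the competitive-inhibition relation Kb = IC50/(1 + L/K_D), with K_D taken as the dissociation constant of [³H]LVP.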
# [3] = target: Vasopressin V2 receptor (Sus scrofa, UniProt P32307); experiment: Inhibition of LVP stimulated adenylate cyclase activity in pig kidney medullary membrane; format: functional, cell membranes
# Procedure, shortened: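 LVP-stimulated adenylate cyclase in pig kidney medullary membranes. The inhibition constant K_i was derived from the competitive-inhibition equation. Values are the mean of triplicate determinations.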
# Chain of Vasopressin V2 receptor (Sus scrofa) (P32307 whole entry): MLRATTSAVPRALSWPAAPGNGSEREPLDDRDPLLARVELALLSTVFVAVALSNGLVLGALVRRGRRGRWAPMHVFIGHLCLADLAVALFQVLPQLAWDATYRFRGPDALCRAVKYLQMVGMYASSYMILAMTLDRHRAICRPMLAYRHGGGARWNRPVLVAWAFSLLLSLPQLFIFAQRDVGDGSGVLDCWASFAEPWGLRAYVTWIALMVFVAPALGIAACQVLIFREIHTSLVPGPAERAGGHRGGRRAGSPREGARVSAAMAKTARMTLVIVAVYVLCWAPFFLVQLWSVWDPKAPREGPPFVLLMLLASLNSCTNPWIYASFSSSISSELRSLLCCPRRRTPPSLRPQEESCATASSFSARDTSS
# Chain of Vasopressin V2 receptor (P32307 whole entry): as above
Compound,K bind [2] [nM],further results
CCOc1ccc(C[C@H]2NC(=O)CC3(CCCCC3)SSC[C@@H](C(=O)N3CCC[C@H]3C(=O)N[C@@H](CCCN=C(N)N)C(=O)NCC(N)=O)NC(=O)[C@H](CC(N)=O)NC(=O)[C@H](C(C)C)NC(=O)[C@H](Cc3ccccc3)NC2=O)cc1,–,ED300 [1]: 11 µg/kg
CCOc1ccc(C[C@@H]2NC(=O)CC3(CCCCC3)SSC[C@H](C(=O)N3CCC[C@H]3C(=O)N[C@@H](CCCN=C(N)N)C(N)=O)NC(=O)[C@@H](CC(N)=O)NC(=O)[C@H](C(C)C)NC(=O)[C@@H](Cc3ccccc3)NC2=O)cc1,12,–
CCOc1ccc(C[C@H]2NC(=O)CC3(CCCCC3)SSC[C@@H](C(=O)N3CCC[C@H]3C(=O)N[C@@H](CCCN=C(N)N)C(N)=O)NC(=O)[C@H](CC(N)=O)NC(=O)[C@H](C(C)C)NC(=O)[C@H](Cc3ccccc3)NC2=O)cc1,–,ED300 [1]: 9 µg/kg
CCOc1ccc(C[C@@H]2NC(=O)CC3(CCCCC3)SSC[C@H](C(=O)N[C@@H](CCCCN)C(N)=O)NC(=O)[C@@H](CCN)NC(=O)[C@H](C(C)C)NC(=O)[C@@H](Cc3ccccc3)NC2=O)cc1,26,–
CCOc1ccc(C[C@@H]2NC(=O)CC3(CCCCC3)SSC[C@H](C(=O)N3CCC[C@H]3C(=O)N[C@@H](CCCN=C(N)N)C(=O)NCC(N)=O)NC(=O)[C@@H](CC(N)=O)NC(=O)[C@H](C(C)C)NC(=O)[C@@H](Cc3ccccc3)NC2=O)cc1,12,–
CCOc1ccc(C[C@H]2NC(=O)CC3(CCCCC3)SSC[C@@H](C(=O)N[C@@H](CCCNC(=N)N)C(N)=O)NC(=O)[C@H](CCN)NC(=O)[C@H](C(C)C)NC(=O)[C@H](Cc3ccccc3)NC2=O)cc1,–,Ki [3]: 2.5 nM
CCOc1ccc(C[C@@H]2NC(=O)CC3(CCCCC3)SSC[C@H](C(=O)N[C@H](CCCN=C(N)N)C(N)=O)NC(=O)[C@@H](CCN)NC(=O)[C@H](C(C)C)NC(=O)[C@@H](Cc3ccccc3)NC2=O)cc1,4.4,–
